Published values pooled from the literature.
Each line is one published result; the experiments were not run side by side.
Target: Serine/threonine-protein kinase 24 (STK24, Homo sapiens, UniProt Q9Y6E0)

SMILES | observed | action | method | tested at | quantity | result
Cn1cc(-c2cc(F)cc(N3CCn4c(cc5c4CCCC5)C3=O)c2CO)cc(Nc2ccc(N3CCN(C4COC4)CC3)cn2)c1=O | enzyme activity | inhibitor |  | 0.1 µM | inhibition | 18%
Cc1nn(C)cc1-c1nc2c(N3CCN(Cc4ccc(Cl)cc4)CC3)c(Cl)cnc2[nH]1 | binding |  | competition with immobilised ligand | 1 µM | remaining binding | 85%
Cn1cncc1[C@@](O)(COc1ccc(C#N)cc1-c1ccc(OC(F)(F)F)cc1)c1ccc(C#N)cc1 | cell-free assay |  | competition with immobilised ligand | 1 µM | remaining binding | 100%
O=c1[nH]c2ccccc2n1C1CCN(Cc2ccc(-c3[nH]c4cc5ncnc5cc4nc3-c3ccccc3)cc2)CC1 | cell-free assay |  |  | 0.5 µM | remaining signal | 90.7%
Nc1ncc(-c2nc(N3CCOCC3)nc(N3CCOCC3)n2)c(C(F)F)n1 | binding |  | competition with immobilised ligand | 10 µM | remaining binding | 91%
COCc1c(-c2cc3cc(C)cc(OC)c3s2)c2c(N)ncnn2c1CN1CCNC(=O)C1 | cell-free assay |  | competition with immobilised ligand | 1 µM | inhibition | 90.6%
N#CC1(c2ccccn2)CCN(Cc2cc(C(=O)O)c(=O)n3ccccc23)CC1 | cell-free assay |  | competition with immobilised ligand | 1 µM | remaining binding | 100%
CC(C)(C)c1cc(C=C(C#N)C#N)cc(Br)c1O | enzyme activity | inhibitor |  | 0.5 µM | remaining activity | 96.3%
Cn1cc(-c2cccc(N3CCc4c(sc5c4CC(C)(C)C5)C3=O)c2CO)cc(Nc2ccncn2)c1=O | enzyme activity | inhibitor |  | 1 µM | inhibition | 3%
COc1ncccc1-c1cnn2ccc(N3CCN(C(=O)OC(C)C)CC3)nc12 | binding |  | competition with immobilised ligand | 1 µM | remaining binding | 84%
